Compound activity deposited in PubChem BioAssay by several laboratories.
Sampled rows, rich in hits. Any-hit rate of the full collection: about 3.2%.
Mcl1 Noxa PPI: Mcl-1/Noxa interaction inhibition; Q07820; TR-FRET Mcl-1/Noxa peptide binding, 2 h; inhibition, % at 21.7 µM; 220,000 compounds, 1.5% hits; AID 1022;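 active = compounds that cut the protein-peptide binding signal by more than 50% relative to plate controls in a single-dose test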;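 note: His-tagged Mcl-1 with rhodamine Noxa BH3 peptide and terbium anti-His antibody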
Target sequence (Q07820 whole entry, looked up): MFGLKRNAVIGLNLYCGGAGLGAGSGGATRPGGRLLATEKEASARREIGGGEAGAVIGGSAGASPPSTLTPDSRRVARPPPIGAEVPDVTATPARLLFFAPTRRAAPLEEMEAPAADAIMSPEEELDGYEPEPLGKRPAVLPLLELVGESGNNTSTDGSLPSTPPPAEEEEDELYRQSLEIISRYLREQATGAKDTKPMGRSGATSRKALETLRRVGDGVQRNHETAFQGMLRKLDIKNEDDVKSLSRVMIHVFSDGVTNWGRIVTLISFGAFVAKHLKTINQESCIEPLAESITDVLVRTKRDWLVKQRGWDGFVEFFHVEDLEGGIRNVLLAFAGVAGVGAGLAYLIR
Mcl1 Bid PPI: disrupts binding of human Mcl-1 to Bid peptide | 220,000 compounds, 0.97% hits | TR-FRET Mcl-1/Bid-Dy647 peptide binding, 1536-well | Q07820 | inhibition, % at 21.7 µM;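 active = compounds that cut the binding signal by more than half at the single screening dose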;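 note: His-tagged Mcl-1 with europium anti-His antibody binding Bid BH3 peptide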
Hck Nef HTS: human Hck-Nef kinase inhibition. Recombinant Hck-YEEI plus Nef, Z-Lyte FRET kinase assay. AID 463187. inhibition, % at 20 µM. P08631. 220,000 compounds, 0.68% hits;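 active = Hck-Nef kinase inhibition above about 50%, limit read from the data; inactive = inhibition below that limit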
Biofilm kill mix: mixture kills Candida albicans biofilm cells; C. albicans biofilm persisters + clotrimazole, fluorescence viability; primary screen in compound mixtures of four per well; inhibition, % at 7.6 µM; AID 1242; 120,000 compounds, 0.02% hits;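 active = inhibition above 30.3% in the primary screen of four-compound pools, then above 30% when the compound was retested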;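 note: compounds exposed to preformed 24 h biofilms for 48 h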
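Probe or stimulus – Clotrimazole 50 µg/mL co-treatment · System – C. albicans biofilms · Schedule – 24 h biofilm formation, then 48 h compound exposure, 37 °C · Evaluation – percent inhibition of biofilm viability · Technique – 2-h Alamar Blue fluorescence, 535/590 nm excitation/emission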
14-3-3 Bad PPI: disrupts binding of bovine 14-3-3 zeta to phospho-Bad peptide | AID 781 | TR-FRET 14-3-3zeta/Dy647-pBad peptide displacement, 1 h | 220,000 compounds, 0.71% hits | inhibition, % at 21.7 µM;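 active = inhibition above about 70%, limit read from the data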
Target sequence (P63103 whole entry, looked up): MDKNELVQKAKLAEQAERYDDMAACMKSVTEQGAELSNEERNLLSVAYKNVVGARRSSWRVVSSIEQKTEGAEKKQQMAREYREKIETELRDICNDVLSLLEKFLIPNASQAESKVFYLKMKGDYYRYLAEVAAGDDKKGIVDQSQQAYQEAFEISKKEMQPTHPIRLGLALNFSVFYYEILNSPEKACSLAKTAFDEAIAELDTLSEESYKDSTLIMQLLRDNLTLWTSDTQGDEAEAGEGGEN
Mcl-1 Bim block: inhibitors of Bim-Mcl-1 interaction, human; inhibition, % at 10 µM; Q07820; 190,000 compounds, 0.1% hits; AID 1009; Bead-based flow cytometry, Bim peptide-Mcl-1 binding; in the data active = inhibition above about 40%
Hits are given with their value; n = inactive; x = no result shown; + = active, no number; [ ] = another dose, or the depositor's remark.

SMILES	Mcl1 Noxa PPI	Mcl1 Bid PPI	Hck Nef HTS	Biofilm kill mix	14-3-3 Bad PPI	Mcl-1 Bim block
OC1(c2cccnc2)CCN(Cc2nnnn2C2CCCCC2)CC1	n	52	n	x	84	n
CCOC(=O)CSc1n[nH]c(-c2cccnc2)n1	53	n	n	x	n	n
O=c1cc(CO)oc(C(Nc2ccccn2)c2cccc(F)c2)c1O (stereo not drawn)	52	n	n	x	n	n
N#Cc1c(N)oc(-c2ccco2)c1-c1ccco1	n	n	n	x	n	n
Cc1ccc(-n2cc(CN3CCCN(C=O)CC3)c(-c3ccc(F)cc3)n2)cc1	n	n	n	n	n	n
CN(C)c1ccc(NC(=O)CN2CCC(N3CCCCC3)CC2)cc1	n	n	n	x	74.9	n
O=C(Nc1nc(=S)ss1)c1ccc(Cl)cc1Cl	n	n	n	x	80	n
Fc1cccc(NCc2cn3ccccc3n2)c1	n	n	n	x	n	n
Cc1[nH]c2ccccc2c1/C=N/Nc1ccc([N+](=O)[O-])cc1	75	n	n	n	n	n
CCCC(=O)c1cc2c(cc1NC(=O)c1ccccc1F)OCCO2	n	n	n	n	n	n
CCCCNCC(=O)Nc1ccc(NC(=O)CNCCCC)cc1	n	n	n	x	n	n
COc1ccc(-c2ccc3c(n2)sc2c(=O)[nH]c(=O)[nH]c23)cc1OC	84.2	n	n	n	n	n
CC(C)CCN(CCC(C)C)C/C(O)=C(\C#N)c1nc(-c2ccccc2)cs1	n	n	n	x	n	n
Cc1onc(-c2ccccc2)c1C(=O)NC(=S)NNC(=O)c1cc(-c2ccc(F)cc2)n[nH]1	n	n	n	n	n	x
Oc1[nH]c(=S)sc1C=C1N=c2ccccc2=N1	n	n	n	n	n	x
O=C(N/N=C/C=C/c1ccc([N+](=O)[O-])cc1)c1cccs1	62.5	76.1	n	x	n	n
O=C(O)CC12CC3CC(C1)CC(n1ncc(NCc4ccc(F)cc4Cl)c(Cl)c1=O)(C3)C2	n	n	n	n	n	n
O=C(Nc1nc2c(F)cc(F)cc2s1)C1CC(=O)N(Cc2ccco2)C1 (stereo not drawn)	59	n	n	n	n	x
CCCCCCOC(=O)C(C#N)c1nc2ccccc2nc1N1CCN(C)CC1 (stereo not drawn)	52.6	n	n	x	n	n
COC(=O)c1ccc2nc(Nc3nc4c(F)cc(F)cc4s3)sc2c1	80.8	63.6	n	n	n	n
Cc1ccc(/C=C2/C(=O)c3ccc(C(=O)O)cc3C2=O)o1	72	n	n	n	n	n
Cc1cccn2c(=O)c3cc(C(=O)NC(C)c4ccccc4)c(=N)n(CCCn4ccnc4)c3nc12 (stereo not drawn)	n	n	+	n	n	x
COc1cc(CN2CCC(C(=O)NC3CCCC3)CC2)ccc1O	n	n	n	x	77	n
Nc1c2c(nc3ccc(Br)cc13)N(Cc1ccccc1)CC2	84	n	n	n	n	n
CC1CC(C)(C)NC(=S)N1CC(=O)N1CCN(Cc2ccc3c(c2)OCO3)CC1 (stereo not drawn)	n	n	n	n	n	n
SMILES	Mcl1 Noxa PPI	Mcl1 Bid PPI	Hck Nef HTS	Biofilm kill mix	14-3-3 Bad PPI	Mcl-1 Bim block
CN(C)CCOc1ccccc1C(C)(C)C	n	63	n	x	n	n
CCOc1ccc2nc(SCC(=O)N3c4ccccc4Sc4ccccc43)c(C#N)cc2c1	n	n	n	n	n	42
CC(C)Sc1nc(-c2cccs2)nc2c1c(=O)n(C)c(=O)n2C	n	n	53	n	n	n
O=C(Nc1ccnc(=O)[nH]1)c1sc2ccccc2c1Cl	n	58	n	n	n	x
Oc1ccc(NCc2ccccc2OCc2ccccc2F)cc1	n	n	n	x	n	n
CCCCN(Cc1cc2cc(OC)ccc2[nH]c1=O)C(=O)c1ccccn1	n	65	n	x	n	n
C=CCSc1nnc(-c2ccccc2NC(=O)CC)c(=O)[nH]1	n	n	n	x	n	n
COC(=O)Cn1nnc(N2CCOCC2)n1	n	n	n	n	n	x
CC1(C(=O)N(CC(=O)NC2CCCC2)Cc2ccco2)CC(=O)N=C2C=CC=CN21 (stereo not drawn)	n	n	n	x	n	41
CC(C)Oc1ccccc1OCCN(C)C	n	n	n	n	n	n
Cc1cc(N2CCOCC2)nc2cc(O)ccc12	n	n	n	x	80	n
CN1CCc2nc(NC(=O)COc3ccc(C#N)cc3)sc2C1	n	n	n	n	n	n
C/C(=N\NC(=O)c1ccc(N/N=C(\C)c2ccc(O)cc2)cc1)c1ccc(O)cc1	n	n	n	n	n	x
O=C(COc1c(Cl)cc(Cl)cc1Cl)c1ccc(Cl)cc1	n	n	n	n	n	n
CCCN(Cc1cc2cc(C)ccc2[nH]c1=O)C(=O)c1ccccn1	n	n	n	n	n	x
Cc1ccc(N(C(C)C(=O)Nc2cccc(N(C)S(C)(=O)=O)c2)S(C)(=O)=O)cc1 (stereo not drawn)	n	n	n	n	n	n
Cc1noc(C)c1-c1nc(CS(=O)(=O)c2ccccc2)no1	n	n	n	n	n	x
Clc1ccc(OCCCNCc2ccccc2)c(Br)c1	n	70.3	n	x	n	n
COC(=O)c1cc(C(=O)OC)cc(N2C(=O)CC(Sc3nc(C)cc(C)n3)C2=O)c1 (stereo not drawn)	n	n	n	x	n	n
Cn1c(N)c(C(=O)c2ccc(F)cc2F)c(=O)n(C)c1=O	n	n	n	n	n	n
O=C(C(c1ccccc1)c1ccccc1)N1CCN(Cc2ccncc2)CC1	n	n	n	x	75	n
O=C(N/N=C1\CCc2ccccc21)c1ccccc1O	n	n	n	n	n	n
O=C1/C(=C\c2ccco2)SC(=S)N1c1ccc(O)cc1	n	n	72	n	n	n
Cc1ccc(NC2=C(Cl)C(=O)c3ccccc3C2=O)cc1	n	n	n	n	n	n
CCOC(=O)N1CCN(C(=O)c2cc3c(s2)-c2ccc(Cl)cc2S(=O)(=O)C3)CC1	n	n	n	n	n	n
SMILES	Mcl1 Noxa PPI	Mcl1 Bid PPI	Hck Nef HTS	Biofilm kill mix	14-3-3 Bad PPI	Mcl-1 Bim block
COc1ccccc1N1CCN(C(=O)CN(c2ccccc2OC)S(=O)(=O)c2ccccc2)CC1	n	n	n	x	n	n
O=C(CSc1ccc2ccccc2c1)N1CCN(c2ccc(O)cc2)CC1	60	n	n	n	n	x
COCCCNc1nc2c(-c3ccc(Cl)cc3)nnn2c2ccccc12	n	n	n	n	n	n
O=[N+]([O-])c1ccc(NC(=S)NCCc2ccc(Cl)cc2)cc1	n	94	n	x	n	n
CC(=O)Nc1nonc1-c1nc2ccccc2n1N(C(C)=O)C(C)=O	52	n	n	x	n	n
COc1cccc(NC(=O)c2cccc(OC)c2OC)c1	n	n	n	x	n	n
CCOc1ccc(C(=O)Nc2cc(NC(=O)c3ccc(OCC)c(Cl)c3)cc(C(=O)O)c2)cc1Cl	83.5	n	n	n	n	n
